Reference: the EternaBench riboswitch data

System: MS2 coat protein
Assay: apparent Kd, MS2 coat protein; higher = weaker binding; RNA-MaP array; theophylline 2 mM where present
In short: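 In 100 mM Tris-HCl pH 7.5, 80 mM KCl, 4 mM MgCl2, BSA, DTT, yeast tRNA and Tween-20, SNAP-549-labelled MS2 coat protein was titrated from 0.7 or 1.5 nM, doubling to 3 µM, over designs transcribed by stalled E. coli RNA polymerase on Illumina sequencing-chip clusters. This was done first without ligand, then with ligand held constant. After green signal was normalised to red-channel RNA signal and control-cluster median Fmax, the apparent Kd was taken as the median of filtered per-cluster binding-curve fits.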

[1] = designed as: OFF switch for theophylline, no ligand
[2] = ligand present: theophylline, designed as: OFF switch for theophylline
[3] = designed as: ON switch for theophylline, no ligand
[4] = ligand present: theophylline, designed as: ON switch for theophylline

| Sequence | apparent Kd [1] [nM] | apparent Kd [2] [nM] | apparent Kd [3] [nM] | apparent Kd [4] [nM] |
| --- | --- | --- | --- | --- |
| UUAUUUAUAAUGGAUACCAGUUUAAUGGCCGCAAAUCCUGACAUGAGGAUCACCCAUGUAAGCCCUUGGCAGCUGUUAUGGGUUU | 34.8 | 41.3 | – | – |
| AUAAUGGGUAUCGGAUUAUCAUGGAAUGAUACCAGAUACUUAGAUAUCCCUUGGCAGCAUGAGGACAUGAGGAUCACCCAUGUAU | 46.4 | 118 | – | – |
| GCACCAGGUACGGAUACCAGCUGCCAGCGUUACAUGAGGAUCACCCAUGUGAUCUGAUAUAGCCCUUGGCAGCUGUACCUGGUGC | – | – | 110 | 865 |
| AUCCUUAAUAGGGUAAAUGGAUAAAGUGAUACCAGUCAAAUACAAGACCCUUGGCAGCACAAGGACAUGAGGAUCACCCAUGUCA | – | – | 20.5 | 14.7 |
| AGACAUGAGGAUCACCCAUGUAGUACGGAUACCAGAUCCAGAUGCGUCCCUUGGCAGCUGUGGUACAGCGUUACAUCGCUCGUAG | 17.6 | 17.6 | – | – |
| UGACAUUGCUCAGAUACCAGACAUGAGGAUCACCCAUGUACCAAGGUACCCGAAAGGAAUGUCCCUUGGCAGCUGAGCAAUGUCU | 9.93 | 21.6 | – | – |
| AGCGACAUGCGUGAUACCAGCUACAUGAGGAUCACCCAUGUACGUCAGAAAUGACUGUGUAGCCCUUGGCAGCAUAGUGCAUGUC | 32.6 | 60.7 | – | – |
| UUAUGAUGUUCCGAUACCAGCCAUGUGGUUCUAACUUAACAUGAGGAUCACCCAUGUACCGGCCCUUGGCAGCGGAUGUGGAUUA | – | – | 11.2 | 17 |
| AAUAACAUGAGGAUCACCCAUGUAAAAGAUACCAGAGUGAUGAUCCUCCCUUGGCAGCUUAAUAACGCUAUCGGAAACGAUAGCG | – | – | 69.2 | 105 |
| UUUGAUAGGACAGAUACCAGCGUGUUGUUGAACAUGAGGAUCACCCAUGUAGUGAUCAAGCGCCCUUGGCAGCUGGUUUGUUAGG | – | – | 236 | 81.7 |
| AACCGAGGCUAUCCUCUAAGACUAUGUGAUACCAGAAUAAUUUUAUUCCCUUGGCAGCAUGACAUGAGGAUCACCCAUGUCUCUU | – | – | 27.8 | 32.3 |
| GAGCUGAUGUAGGGCGGAUAUCCGUGAGAUACCAGUACAGAAAUGUACCCUUGGCAGCUCUUCCUUACAUGAGGAUCACCCAUGU | 19.4 | 36.1 | – | – |
| GCGAUACAUGAGGAUCACCCAUGUGCAGAUACCAGAGGUGCAUGCCUCCCUUGGCAGCUGCGACGCUCUGGCAUCUUGUGGGAUG | – | – | 69.1 | 71 |
